Assay outcomes deposited in PubChem by Johns Hopkins Ion Channel Center.
RGS4 act: RGS4 potentiation or activation; B-score at 10 µM; 310,000 compounds, 0.92% hits; AID 463111; HEK293 M3R/inducible RGS4, carbachol calcium flux Fluo4; hits give low values;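 active = B-score of the integrated calcium signal more than 4 SD below the library mean, with starting fluorescence not abnormally high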;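 note: negative B-score means reduced calcium response which marks RGS4 activation or potentiation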
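Assay system: Inducible-RGS4 HEK293 cells carrying M3 receptor | Schedule: Compound preincubation 20 min at room temperature before agonist | Signal: Kinetic calcium fluorescence imaging with Fluo4-AM dye, 2 µM | Read-out basis: B score from integrated fluorescence ratio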
MrgX1 PAM: allosterically activates human MrgX1 receptor signaling | Q96LB2 | MrgX1-HEK293, Fluo-4 calcium flux, FDSS; hits give high values | B-score at 10 µM | 310,000 compounds, 0.63% hits | AID 588675;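 active = plate-corrected calcium response at least 3 library SD above typical, normal starting fluorescence, not activating the receptor alone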;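 note: compound read alongside a low EC10 to EC30 dose of BAM8-22 agonist; peak minus trough fluorescence over baseline measured at the second addition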
Target sequence (Q96LB2 whole entry, looked up): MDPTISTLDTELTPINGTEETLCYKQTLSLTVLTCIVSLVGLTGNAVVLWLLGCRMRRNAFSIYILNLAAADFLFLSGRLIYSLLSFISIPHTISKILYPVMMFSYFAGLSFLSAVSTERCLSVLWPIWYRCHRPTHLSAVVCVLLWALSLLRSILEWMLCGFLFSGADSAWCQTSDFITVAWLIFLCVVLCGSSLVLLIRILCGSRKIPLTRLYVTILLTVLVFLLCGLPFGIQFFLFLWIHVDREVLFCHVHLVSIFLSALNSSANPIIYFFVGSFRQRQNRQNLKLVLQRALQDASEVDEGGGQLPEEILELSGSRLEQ
MrgX1 agonist: activates human MrgX1 receptor signaling; B-score at 10 µM; 310,000 compounds, 0.44% hits; MrgX1-HEK293 cells, Fluo-4 calcium fluorescence, agonist mode; hits give high values; Q96LB2; AID 588627;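 active = calcium response B-score plate-corrected fluorescence ratio at least 3 library SD, with starting fluorescence B-score inside 5 SD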
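Material – MrgX1-expressing HEK293 cells · Input – 15,000 cells seeded per well · Dosing – compound as first of three additions · Times – overnight seeding, then 1 h dark dye loading · Measured by – kinetic Fluo-4 NW fluorescence of intracellular calcium · Read-out – B-scored fluorescence response ratio · Benchmarks – positive and negative control wells on each plate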
MrgX1 antagonist: human MrgX1 receptor antagonism, primary screen | Q96LB2 | MRGX1-HEK293 calcium flux, Fluo-4, BAM8-22 antagonism; hits give low values | B-score at 10 µM | 310,000 compounds, 1.3% hits | AID 588676;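 active = calcium-response B-score plate-corrected more than 3 library SD below zero, starting fluorescence within 5 deviations, no agonist response on first addition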;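 note: peak minus trough fluorescence over baseline after final BAM8-22 challenge near maximal dose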
RGS4 block: inhibitors of human RGS4; P49798; B-score at 10 µM; HEK293 M3R/RGS4 inducible, Fluo-4 calcium flux; hits give high values; triggered by carbachol at its EC20; 310,000 compounds, 0.45% hits; AID 463165;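 active = B-score, a plate-corrected calcium signal, over three deviations above library mean, with baseline fluorescence within five deviations of library mean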;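 note: RGS4 expression induced by doxycycline in cells with stable M3 receptor; B-score is computed from the integrated fluorescence ratio over baseline after carbachol; higher B-score means a larger calcium signal and so more RGS4 inhibition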
Target sequence (P49798 whole entry, looked up): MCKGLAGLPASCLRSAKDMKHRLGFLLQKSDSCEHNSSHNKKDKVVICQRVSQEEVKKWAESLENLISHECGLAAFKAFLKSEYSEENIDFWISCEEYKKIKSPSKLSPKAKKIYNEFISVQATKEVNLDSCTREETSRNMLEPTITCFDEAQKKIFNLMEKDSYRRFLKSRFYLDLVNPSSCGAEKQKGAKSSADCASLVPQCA
Large screens that a line does not name were inactive. Shown are actives, neighbours in structure and some others; about 3.5% of the full set was active somewhere.

CC(C)Oc1ccc(OCCCN2CCCCCC2)cc1	RGS4 act -7.2
COc1cccc(-c2cc3c(-n4cccc4)ncnc3o2)c1	RGS4 act -7.1
O=C(COC(=O)CCc1ccc(S(=O)(=O)N2CCOCC2)cc1)NCc1ccccc1	MrgX1 PAM 6.8
COc1cc(OC)cc(C(=O)NCCc2ccc(OC)c(OC)c2)c1	none
CCOC(=O)COc1ccc(/C=C2/C(=O)NN(c3ccc(F)cc3)C2=O)cc1OC	MrgX1 agonist 46
O=C1N/C(=C\c2ccc(O)cc2)C(=O)c2ccccc21	MrgX1 agonist 40.3
COc1ccc(-c2nn(-c3ccccc3)cc2/C=C/C(=O)O)cc1[N+](=O)[O-]	MrgX1 PAM 9.2
O=C(O)c1ccccc1C(=O)Nc1ccccc1	none
COc1cc(/C=C2\SC(=S)NC2=O)ccc1OS(=O)(=O)c1ccccc1	MrgX1 antagonist -6.06
COc1ccc2nc(C)cc(SCC(=O)N/N=C/c3cccc4ccccc34)c2c1	none
OC(CC#CCN1CCOCC1)(c1ccccc1)c1ccccc1	none
O=C(c1ccc(CS(=O)Cc2ccc(Cl)cc2)o1)N1CCN(c2ccccc2F)CC1 (stereo unspecified)	none
CCN(CC)C(=O)N1c2ccccc2Sc2ccccc21	none
Cc1ccccc1OCCNc1ccc(C(F)(F)F)cc1[N+](=O)[O-]	none
OCCC1CN(Cc2ccc3cccc(F)c3n2)CCN1Cc1ccccc1 (stereo unspecified)	none
CCN1C(=O)/C(=C\N(C)C)S/C1=N\S(=O)(=O)c1ccccc1	MrgX1 PAM 10
CCN(NC(=O)C(O)(c1ccc(F)cc1)c1ccc(F)cc1)C(=O)c1ccccc1	MrgX1 antagonist -5.84
COc1cc(/C=C2\SC(=S)N(C(Cc3ccccc3)C(=O)O)C2=O)ccc1O (stereo unspecified)	MrgX1 agonist 56
Cc1ccn2c(=O)nc(SCC(=O)Nc3cc(C)on3)nc2c1	none
CCC[n+]1c(C)sc2c(OC)ccc(OC)c21	MrgX1 antagonist -5.5
CC(=O)c1ccc(N2CCC(c3cc(-c4ccc(Cl)cc4Cl)n[nH]3)CC2)c([N+](=O)[O-])c1	none
Cn1ncc(Cl)c1C(=O)N/N=C/c1ccccn1	MrgX1 antagonist -9.3
CSc1ccc(CN(C)C(=O)c2cc(=O)[nH]c3ccccc23)cc1	none
COc1ccc(/C=N/NC(=O)C(=O)N2CCN(c3ccccc3OC)CC2)cc1	MrgX1 antagonist -4.8
CC(C)c1cccc(OCCN2CCCC2)c1	none
Cc1ccc2c(c1)C=CC(C)(C)S2=O (stereo unspecified)	none
CCc1ccc(Nc2n[n+](-c3ccccc3)c(-c3ccc(N(CC)CC)cc3)s2)cc1	MrgX1 agonist 45
C[C@H]1c2cccc(O)c2C(O)=C2C(=O)[C@]3(O)C(O)=C(C(N)=O)C(=O)[C@@H](N(C)C)C3[C@@H](O)C21 (stereo partly specified)	MrgX1 antagonist -6.78
Cc1ccc2nc(/C(C#N)=C/c3ccccc3C(=O)O)[nH]c2c1	none
CCOC(=O)c1sc(=S)n(-c2ccccc2Cl)c1SC	RGS4 act -8.8, MrgX1 PAM 10
COc1ccc(N(CC(=O)N2CCN(c3ccccc3F)CC2)S(=O)(=O)c2ccc(C)cc2)cc1	none
O=C(/C=C/c1ccoc1)c1ccccc1O	none
CCOc1ccc2nc(NCCNC(=O)C3CC3)c(C)cc2c1	none
Cc1cc(C)nc(SCc2nnc(SCC(=O)Nc3cc(C(F)(F)F)ccc3Cl)o2)n1	none
CC12CCC(C(=O)N(CSC(=S)N/N=C\c3ccccc3O)C1=O)C2(C)C (stereo unspecified)	MrgX1 PAM 9.3
O=C(N/N=C1\CC2CC=CC12)c1ccc(O)cc1 (stereo unspecified)	none
CCOCCn1c(SCc2c(F)cccc2Cl)nc2c1c(=O)[nH]c(=O)n2C	none
COc1ccc(-c2nnc(SCC(=O)Nc3ccccc3)n2C)cc1	none
Cc1cc(N)n2ncc(-c3ccc(F)cc3)c2n1	none
Cc1ccc(S(=O)(=O)N2CC(C(=O)O)=CC[C@H]2c2ccc(Cl)cc2)cc1	none (no result: RGS4 act, RGS4 block)
COc1cccc(-c2nc(N3CCN(Cc4ccccc4)CC3)c3ccccc3n2)c1O	none (no result: RGS4 act, RGS4 block)
NC(=O)c1ccc(NC(=O)CCc2nc3sc4c(c3c(=O)[nH]2)CCCC4)cc1	none
O=C1/C(=C/c2ccc(Br)cc2)Oc2cc(O)ccc21	MrgX1 antagonist -9.74
O=c1c(/C=N/OCc2ccc(Cl)cc2Cl)c[nH]n1-c1cccc(Cl)n1	MrgX1 agonist 45
O=C(CCc1ccc(Oc2cc([N+](=O)[O-])cc([N+](=O)[O-])c2)cc1)N1CCCCCC1	RGS4 act -10
COC(=O)c1ccc(NC(=O)CSc2nn3c(=O)c(C)nnc3s2)cc1	none
CCN(CC)c1ccc2cc(/C(N)=N/NC(=O)c3cccs3)c(=O)oc2c1	MrgX1 PAM 27
Cc1nn(CC(=O)NCc2ccco2)c(C)c1[N+](=O)[O-]	none
CCCCCCCC(=O)NC(Nc1ccc(S(N)(=O)=O)cc1)C(Cl)(Cl)Cl (stereo unspecified)	none
NC(=O)CC1NC(=O)c2cc([N+](=O)[O-])cc(I)c2OCCC(C(N)=O)NC(=O)[C@@H]2CCCN2C1=O (stereo partly specified)	none (no result: RGS4 act, RGS4 block)
COc1ccc(NC(=O)c2ccc(-c3ccc([N+](=O)[O-])cc3)o2)cc1OC	MrgX1 antagonist -5.27
CC(=O)N1c2c(cc(Br)cc2S(=O)(=O)N2CCN(c3ccccc3F)CC2)CC1C (stereo unspecified)	MrgX1 antagonist -7.8
Clc1cccc(Cl)c1CO/N=C/c1cccs1	none
Cc1ccc(C(c2sc3nc(C)nn3c2O)N2CCN(c3ccccc3F)CC2)cc1 (stereo unspecified)	MrgX1 antagonist -5.2
Cc1ccc(S(=O)(=O)N2[C@@H](c3ccccc3F)C(C(=O)O)=CC[C@H]2c2ccc(C(C)C)cc2)cc1	none (no result: RGS4 act, RGS4 block)
COc1cc(C2C3=C(CCCC3=O)Nc3ccc4ncccc4c32)ccc1O (stereo unspecified)	none
O=C(CNC(c1ccccc1)c1ccccc1)Nc1c(F)cccc1F	none
CS(=O)(=O)N(CC(=O)NCCSCc1ccccc1)c1ccccc1F	none
C/C(=N\O)c1noc(C)c1C(=O)Nc1nccs1	none
CCN(CC)CCNC(=O)c1ccc(NC(=O)c2cccc(S(=O)(=O)N3c4ccccc4CC3C)c2)cc1 (stereo unspecified)	RGS4 act -8.4
Cc1cc(Nc2ccccc2)nc(-c2ccccc2O)n1	none
COc1ccc(-c2cc(C(=O)N(C)Cc3ccccc3F)c3ccccc3n2)cc1OC	RGS4 act -8.2
